In test [1] the target is T1, Gastrin/cholecystokinin type B receptor (Homo sapiens, UniProt P32239).
T1 sequence (P32239 whole entry): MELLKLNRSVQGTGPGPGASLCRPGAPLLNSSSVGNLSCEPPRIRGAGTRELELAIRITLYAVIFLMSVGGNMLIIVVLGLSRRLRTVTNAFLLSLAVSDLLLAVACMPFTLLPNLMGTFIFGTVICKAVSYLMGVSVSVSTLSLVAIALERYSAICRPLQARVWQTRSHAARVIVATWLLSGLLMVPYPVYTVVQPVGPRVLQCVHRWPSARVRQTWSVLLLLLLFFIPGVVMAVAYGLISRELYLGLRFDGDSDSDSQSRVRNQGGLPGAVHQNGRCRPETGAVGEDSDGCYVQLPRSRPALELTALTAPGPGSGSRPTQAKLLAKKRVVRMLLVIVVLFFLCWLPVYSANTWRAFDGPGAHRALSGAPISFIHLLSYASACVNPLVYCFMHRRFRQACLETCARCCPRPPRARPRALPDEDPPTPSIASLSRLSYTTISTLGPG
As to the kind of experiment: Antagonist activity at CCK2 receptor expressed in HEK293 cells assessed as accumulation of [3H]inositol phosphates by PI assay. It is filed as functional, cell-based.

For test [2], the target named is T2, Delta-type opioid receptor (Homo sapiens, UniProt P41143). As to the kind of experiment: Displacement of [3H]DPDPE from human delta opioid receptor expressed in HN9.10 cells. It is filed as cell-based. The procedure, abridged:
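HN9.10 cell membranes (50 μg) expressing hDOR, 10 test concentrations with 1.0 nM [3H]DPDPE in 50 mM Tris pH 7.4 with peptidase inhibitors and BSA, 3 h at 25 °C, duplicates; filtration, scintillation counting. Nonspecific with 10 μM naloxone. Ki by Cheng–Prusoff.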
On the technique in general: Displacement assays read how much labelled ligand stays bound in the presence of the test substance.

The target of test [3] is Delta-type opioid receptor (Mus musculus, UniProt P32300). The test is described as follows: Agonist activity at delta opioid receptor assessed as inhibition of electrically stimulated ICR mouse vas deferens contraction. It is filed as functional, tissue-based. The procedure, abridged:
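Vas deferens from male ICR mice, in 20 mL baths at 0.5 g tension, Mg-free oxygenated Krebs, 37 °C; electrical stimulation 0.1 Hz, 2.0 ms pulses, supramaximal voltage. Cumulative addition to maximal inhibition; integrity checked with 10 nM DPDPE. IC50 by Hill-equation nonlinear least-squares fit, at least four tissues.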

The target of test [4] is T1, Gastrin/cholecystokinin type B receptor. The test is described as follows: Displacement of [125I]CCK-8(SO3) from human CCK2 receptor expressed in HEK293 cells. It is filed as cell-based.
The target in test [5] is Mu-type opioid receptor (Rattus norvegicus) (UniProt P33535). The test is described as follows: (§1) Activity against [35S]GTP-gamma-S binding to rat mu opioid receptor expressed in HN9.10 cells. It is filed as functional, cell-based. The procedure, abridged: (§2)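 Membranes (10 μg) from HN9.10 cells stably expressing hDOR or rMOR; various drug concentrations in duplicate or triplicate, 90 min at 30 °C in HEPES pH 7.4 with GDP, MgCl2, NaCl, 0.1 nM [35S]GTPγS; filtration, scintillation counting.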
Chain of Mu-type opioid receptor (Rattus norvegicus) (P33535 whole entry): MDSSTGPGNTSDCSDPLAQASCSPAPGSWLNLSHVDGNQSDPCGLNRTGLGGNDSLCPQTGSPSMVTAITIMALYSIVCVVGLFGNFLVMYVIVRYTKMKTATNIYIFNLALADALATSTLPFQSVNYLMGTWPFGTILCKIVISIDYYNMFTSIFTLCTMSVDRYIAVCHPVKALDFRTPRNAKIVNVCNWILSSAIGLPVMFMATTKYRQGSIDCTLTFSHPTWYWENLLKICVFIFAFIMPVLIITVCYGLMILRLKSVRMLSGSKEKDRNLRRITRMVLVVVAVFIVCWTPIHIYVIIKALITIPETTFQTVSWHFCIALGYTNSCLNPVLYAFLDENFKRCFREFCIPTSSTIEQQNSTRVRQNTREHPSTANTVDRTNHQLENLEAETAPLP
A general note: GTPγS is a poorly hydrolysed GTP analogue; its binding reports G protein activation.

The target of test [6] is T3, Mu-type opioid receptor (Rattus norvegicus, UniProt P33535). The description is as §1. It is filed as functional, cell-based. In outline: as §2
T3 sequence (P33535 whole entry): as above
Test [7] addresses T2, Delta-type opioid receptor. As to the kind of experiment: Activity against [35S]GTP-gamma-S binding to human delta opioid receptor expressed in HN9.10 cells. It is filed as functional, cell-based. In outline: as §2
Test [8] addresses T3, Mu-type opioid receptor. As to the kind of experiment: Displacement of [3H]DAMGO from rat mu opioid receptor expressed in HN9.10 cells. It is filed as cell-based. In outline: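 HN9.10 cell membranes (50 μg) expressing rMOR, 10 test concentrations with 1.0 nM [3H]DAMGO in 50 mM Tris pH 7.4 with peptidase inhibitors and BSA, 3 h at 25 °C, duplicates; filtration, scintillation counting. Nonspecific with 10 μM naloxone. Ki by Cheng–Prusoff.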

In test [9] the target is T4, Cholecystokinin receptor type A (Homo sapiens, UniProt P32238).
T4 sequence (P32238 whole entry): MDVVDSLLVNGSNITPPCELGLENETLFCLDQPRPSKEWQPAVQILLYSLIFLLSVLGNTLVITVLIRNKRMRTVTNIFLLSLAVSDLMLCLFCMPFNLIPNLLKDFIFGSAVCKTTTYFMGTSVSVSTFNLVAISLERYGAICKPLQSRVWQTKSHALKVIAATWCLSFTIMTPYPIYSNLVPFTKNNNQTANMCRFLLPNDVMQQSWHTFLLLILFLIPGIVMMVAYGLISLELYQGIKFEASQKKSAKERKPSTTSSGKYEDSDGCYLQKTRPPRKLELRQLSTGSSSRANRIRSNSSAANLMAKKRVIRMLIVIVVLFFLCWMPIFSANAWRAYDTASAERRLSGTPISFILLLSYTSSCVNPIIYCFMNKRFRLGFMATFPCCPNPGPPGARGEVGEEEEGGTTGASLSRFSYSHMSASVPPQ
The test is described as follows: Displacement of [125I]CCK-8(SO3) from human CCK1 receptor expressed in HEK293 cells. It is filed as cell-based.

Test [10] addresses Mu-type opioid receptor (Cavia porcellus, UniProt P97266). The test is described as follows: Agonist activity at mu opioid receptor assessed as inhibition of electrically stimulated Hartley guinea pig ileum contraction. It is filed as functional, tissue-based. In outline: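 Longitudinal muscle–myenteric plexus strips from male Hartley guinea pig ileum, 1 g tension, oxygenated Krebs at 37 °C; 0.1 Hz, 0.4 ms supramaximal stimulation. […] Integrity checked with 10 nM PL-017. Hill-equation fit, at least four tissues.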

In test [11] the target is T5, Cholecystokinin receptor type A (Homo sapiens) (UniProt P32238).
T5 sequence (whole entry): T4 sequence (P32238 whole entry)
Particulars: HEK293.

In general, EC50 refers to the concentration that produces a half-maximal response. By IC50 is commonly meant the concentration at which inhibition is half-maximal. In general, Ki refers to a measure of affinity in units of concentration, obtained from inhibition or displacement. Read a low Ki as tighter binding. The Emax is the greatest response seen or fitted, relative to the assay's reference.

Structures are written as SMILES. Activity calls are given as the source filed them. No cut-off for these calls is given here.

T2 sequence (P41143 whole entry): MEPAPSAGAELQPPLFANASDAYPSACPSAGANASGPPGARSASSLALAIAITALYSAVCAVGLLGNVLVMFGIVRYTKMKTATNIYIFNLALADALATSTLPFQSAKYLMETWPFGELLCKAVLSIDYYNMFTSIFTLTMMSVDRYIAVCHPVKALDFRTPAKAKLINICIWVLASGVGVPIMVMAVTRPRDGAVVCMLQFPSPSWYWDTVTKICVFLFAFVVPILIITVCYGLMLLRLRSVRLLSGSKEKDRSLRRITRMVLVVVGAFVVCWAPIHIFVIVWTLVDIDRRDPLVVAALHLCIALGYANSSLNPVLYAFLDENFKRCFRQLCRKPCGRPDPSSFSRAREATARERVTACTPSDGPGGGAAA
Chain of Mu-type opioid receptor (Cavia porcellus, UniProt P97266) (P97266 whole entry): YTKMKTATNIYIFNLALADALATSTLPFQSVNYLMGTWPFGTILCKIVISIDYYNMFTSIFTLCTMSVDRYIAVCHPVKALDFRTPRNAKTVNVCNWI
Chain of Delta-type opioid receptor (Mus musculus, UniProt P32300) (P32300 whole entry): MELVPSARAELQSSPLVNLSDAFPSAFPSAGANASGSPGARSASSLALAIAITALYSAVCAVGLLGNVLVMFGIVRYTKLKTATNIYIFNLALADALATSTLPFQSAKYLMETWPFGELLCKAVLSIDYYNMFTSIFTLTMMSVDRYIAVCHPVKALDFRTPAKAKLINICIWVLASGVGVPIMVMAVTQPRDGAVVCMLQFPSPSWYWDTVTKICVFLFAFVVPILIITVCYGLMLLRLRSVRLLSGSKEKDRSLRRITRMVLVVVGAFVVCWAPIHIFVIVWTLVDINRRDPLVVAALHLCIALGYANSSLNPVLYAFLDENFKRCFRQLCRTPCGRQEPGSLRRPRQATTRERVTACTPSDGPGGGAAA

For `CCCC[C@@H](C(=O)N[C@@H](CC(=O)O)C(=O)N[C@@H](Cc1ccccc1)C(N)=O)N(C)C(=O)[C@H](Cc1c[nH]c2ccccc12)NC(=O)CNC(=O)[C@@H](Cc1ccccc1)NC(=O)[C@@H](N)Cc1ccc(O)cc1`, the EC50 in [1] amounted to 16 nM; in test [6] it was 22 nM; in test [7] it was 2.5 nM. Moreover, the IC50 in test [2] is 18.6 nM; in [3], 65 nM; in test [4], 15.1 nM; in test [8] it was 245 nM; in test [9] it was 3630 nM; in test [10], 100 nM. The Ki in test [2] was determined as 1 nM; in test [4] it was 15 nM; in test [8], 100 nM; in test [9], 3600 nM. Moreover, the Emax in test [5] worked out at 300%; in test [7] it was 84%.

In the case of `CCCC[C@H](NC(=O)[C@H](Cc1c[nH]c2ccccc12)NC(=O)CNC(=O)[C@@H](C)NC(=O)[C@@H](N)Cc1ccc(O)cc1)C(=O)N[C@@H](CC(=O)O)C(=O)N[C@@H](Cc1ccccc1)C(N)=O`, the EC50 in [1] was found to be 8 nM; in [6] it was 12 nM; in test [7], 5.9 nM. Moreover, the half-maximal inhibitory concentration (IC50) in test [2] was 0.525 nM; in test [3], 45 nM; in test [4], 145 nM; in [8], 18.2 nM; in test [9], 5750 nM; in test [10], 160 nM. Also, the Ki in test [2] stood at 0.22 nM; in test [4], 150 nM; in [8], 7.8 nM; in test [9], 5700 nM. Besides, the Emax worked out at 86% in test [5] and 74% in test [7].

`CCCC[C@H](NC(=O)[C@@H](Cc1c[nH]c2ccccc12)NC(=O)CNC(=O)[C@@H](C)NC(=O)[C@@H](N)Cc1ccc(O)cc1)C(=O)N[C@@H](CC(=O)O)C(=O)N[C@@H](Cc1ccccc1)C(N)=O`: the EC50 in test [1] was 330 nM; in test [6], 350 nM; in test [7], 130 nM. Moreover, the IC50 in [2] was 2000 nM; in [3] it was 1300 nM; in test [4], 2690 nM; in test [8], 1290 nM; in [9], 6460 nM; in [10], 2300 nM. Also, the Ki is 860 nM in test [2], 2700 nM in test [4], 590 nM in test [8] and 6500 nM in [9]. Besides, the Emax in test [5] was found to be 110%; in test [7], 91%.

On to `CCCC[C@H](NC(=O)[C@@H](Cc1c[nH]c2ccccc12)NC(=O)CNC(=O)[C@@H](Cc1ccccc1)NC(=O)[C@@H](N)Cc1ccc(O)cc1)C(=O)N[C@@H](CC(=O)O)C(=O)N[C@@H](Cc1ccccc1)C(N)=O`, for which the 50% inhibitory concentration (IC50) is 398 nM in [2]; 170 nM in test [3]; 1740 nM in [4]; 708 nM in [8]; 1950 nM in test [9]; 2700 nM in test [10]. Besides, the Ki in test [2] was determined as 170 nM; in [4] it was 1700 nM; in test [8], 300 nM; in [9], 2000 nM. Also, the Emax in test [5] was determined as 160%; in test [7] it was 170%. In addition, the EC50 is 45 nM in [6] and 130 nM in test [7].

In the case of `CCCC[C@@H](C(=O)N[C@@H](CC(=O)O)C(=O)N[C@@H](Cc1ccccc1)C(N)=O)N(C)C(=O)[C@H](Cc1c[nH]c2ccccc12)NC(=O)CNC(=O)[C@@H](C)NC(=O)[C@@H](N)Cc1ccc(O)cc1`, the EC50 in test [1] came to 4.6 nM; in test [6] it was 18 nM; in test [7] it was 120 nM. In addition, the IC50 in test [2] was 5.25 nM; in test [3] it was 66 nM; in test [4] it was 1.62 nM; in [8] it was 89.1 nM; in test [9] it was 5130 nM; in test [10], 470 nM. The Ki in test [2] turned out to be 2.2 nM; in test [4], 1.6 nM; in [8], 39 nM; in test [9] it was 5100 nM. Also, the Emax in test [5] was 73%; in [7] it was 270%.

For `CCCC[C@@H](C(=O)N[C@@H](CC(=O)O)C(=O)N[C@@H](Cc1ccccc1)C(N)=O)N(C)C(=O)[C@@H](Cc1c[nH]c2ccccc12)NC(=O)CNC(=O)[C@@H](C)NC(=O)[C@@H](N)Cc1ccc(O)cc1`, the EC50 was determined as 6.6 nM in test [1], 38 nM in test [6] and 23 nM in test [7]. Besides, the IC50 in test [2] was 3.47 nM; in [3], 63 nM; in test [4] it was 1.55 nM; in [8], 50.1 nM; in [9], 316 nM; in test [10], 150 nM. The Ki came to 1.5 nM in [2], 1.5 nM in test [4], 22 nM in [8] and 320 nM in [9]. Further, the values for the Emax in [5] and in test [7] were 44% and 56%, respectively.

As for `CCCC[C@@H](C(=O)N[C@@H](CC(=O)O)C(=O)N[C@@H](Cc1ccccc1)C(N)=O)N(C)C(=O)[C@H](Cc1c[nH]c2ccccc12)NC(=O)CNC(=O)[C@@H](Cc1ccccc1)NC(=O)[C@H](Cc1ccc(O)cc1)NC(=O)[C@@H](N)CC(=O)O`, the “Log EC50” value in test [11] was “inactive”. Besides, the IC50 in test [2] was 550 nM; in test [8], 11500 nM; in test [9] it was 3160 nM. Further, the inhibitory constant (Ki) in test [2] was 250 nM; in test [8], 5200 nM; in test [9] it was 3200 nM. The values for the Emax in test [5] and in test [7] were 91% and 80%, respectively. In addition, the concentration for a half-maximal effect (EC50) in [6] was 81 nM; in [7], 110 nM.

Turning to `CCCC[C@@H](NC(=O)[C@@H](N)Cc1ccc(O)cc1)C(=O)NCC(=O)N[C@@H](Cc1c[nH]c2ccccc12)C(=O)N(C)[C@@H](CCCC)C(=O)N[C@@H](CC(=O)O)C(=O)N[C@@H](Cc1ccccc1)C(N)=O`, the EC50 came out at 19 nM in test [1], 110 nM in [6] and 15 nM in test [7]. Further, the IC50 is 4.68 nM in [2]; 9 nM in test [3]; 3.8 nM in test [4]; 58.9 nM in test [8]; 48 nM in [10]. The Ki amounted to 2 nM in test [2], 3.8 nM in test [4] and 25 nM in [8]. Further, the Emax in test [5] stood at 70%; in [7], 150%.

As to `CCCC[C@@H](C(=O)N[C@@H](CC(=O)O)C(=O)N[C@@H](Cc1ccccc1)C(N)=O)N(C)C(=O)[C@@H](Cc1c[nH]c2ccccc12)NC(=O)CNC(=O)[C@@H](Cc1ccccc1)NC(=O)[C@@H](N)Cc1ccc(O)cc1`, the EC50 in [1] is 2.8 nM; in test [7], 29 nM. Besides, the “Log EC50” value in test [11] was “inactive”. The IC50 in test [2] was 1 nM; in test [3], 24 nM; in test [4], 1.1 nM; in [8], 13.8 nM; in test [9] it was 1100 nM; in test [10], 71 nM. The inhibition constant Ki in test [2] amounted to 0.42 nM; in test [4], 1.1 nM; in test [8] it was 5.9 nM; in [9], 1100 nM. Moreover, the maximum response (Emax) in test [5] is 50%; in [7], 14%.

The values above are taken from ChEMBL document CHEMBL1147663, “Structure-activity relationships of bifunctional peptides based on overlapping pharmacophores at opioid and cholecystokinin receptors” (J Med Chem, 2006).
